Our source for the MFC, survival and BBC50 values is ChEMBL document CHEMBL1777798, “Novel fungicidal benzylsulfanyl-phenylguanidines” (Bioorg Med Chem Lett, 2011).

The subject of data set [1] is Nakaseomyces glabratus. As to the kind of experiment: Fungal activity against Candida glabrata BG2 assessed as concentration required to less than 0.1% survival of organism after 2 hrs. The note with it: BG2, 2 h. It counts as functional. The gist of the method:
(§1)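 C. albicans SC5314 or C. glabrata BG2 exposed to compounds. Cells then washed and plated on YPD (1% yeast extract, 2% peptone, 2% glucose) for CFU counts. MFC = minimal concentration leaving <0.1% survival relative to DMSO control.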

Data set [2] relates to Candida albicans. As to the kind of experiment: Fungicidal activity against Candida albicans SC5314 assessed as concentration required to less than 0.1% survival of organism after 2 hrs. It is filed as functional. As to conditions: SC5314, 2 h. A digest of the protocol:
as §1

Data set [3] relates to Candida albicans. As to the kind of experiment: Fungicidal activity against Candida albicans SC5314-infected Caenorhabditis elegans L4 larvae model assessed as survival of worms at 60 uM after 5 days relative to day 0. It is filed as functional. The gist of the method:
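C. elegans L4 larvae fed 4 h on YPD agar lawns of C. albicans SC5314 (overnight culture spread, 16 h at 37 °C). Worms washed in M9 buffer and incubated with compound at 60 μM or DMSO control. Living worms counted daily; % survival relative to day 0. Mean ±SEM of duplicates; experiments run at least twice.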

A short description of data set [4]: Toxicity in glp-4delta sek-1 delta double mutant Caenorhabditis elegans model assessed as survival at 50 uM after 11 days relative to day 0. It is filed as organism-based. The note with it: in vivo. The gist of the method:
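glp-4Δsek-1Δ C. elegans grown on NGM/OP50 E. coli plates to L4 and washed in M9 buffer (with cholesterol and kanamycin). 40–50 worms per well in 1 mL M9 with compound at 50 μM or DMSO (0.5%) control. Survival counted daily, relative to day 0. Mean ±SEM of duplicates; experiments run at least twice.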

Data set [5] is described as follows: Antimicrobial activity against mixed Candida albicans SC5314/Staphylococcus epidermidis assessed as biofilm eradication after 24 hrs. It counts as functional. The gist of the method: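 Mixed biofilm of C. albicans SC5314 and S. epidermidis (50/50). Overnight cultures suspended in 1/20 TSB at OD590 0.5 and mixed. 24 h adhesion, planktonic cells removed, then 48 h growth in fresh 1/20 TSB. Mature biofilms exposed 24 h to compound in PBS. Biomass read by crystal violet staining. BEC50 = concentration eradicating 50% of biofilm.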

The subject of data set [6] is Candida albicans. As to the kind of experiment: Fungicidal activity against Candida albicans SC5314 assessed as biofilm eradication after 24 hrs. It is filed as functional.

In brackets after ≈: the same amount, converted by molar mass.

Consider `N=C(N)Nc1ccccc1SCc1ccc(Cl)cc1`, for which the MFC in data set [1] and in data set [2] was > 100 µM in each case.

Take `Clc1ccc(CSc2ccccc2N=C(NC2CCCCC2)NC2CCCCC2)cc1`: the MFC in data set [1] is 50 µM (≈ 22.8 µg/mL); in data set [2] it was > 100 µM.

With `Nc1ccccc1SCc1ccc(Cl)cc1`, the MFC in data set [1] and in data set [2] was > 100 µM throughout.

Regarding `N=C(N)Nc1cccc(SCc2ccc(Cl)cc2)c1`, the MFC in data set [1] and in data set [2] was 100 µM (≈ 29.2 µg/mL) in each case.

As for `Clc1ccc(CSc2cccc(N=C(NC3CCCCC3)NC3CCCCC3)c2)cc1`, the MFC in data set [1] and in data set [2] was 5 µM (≈ 2.28 µg/mL) each time. Also, the survival at 60 µM in data set [3] was determined as 18.5%. The survival at 264 h, 50 µM in data set [4] is 19%.

As to `N=C(N)NC(=N)Nc1cccc(SCc2ccc(Cl)cc2)c1`, the MFC in data set [1] and in data set [2] was 50 µM (≈ 16.7 µg/mL) in each case.

Consider `N=C(N)Nc1ccc(SCc2ccc(Cl)cc2)cc1`, for which the MFC in data set [1] and in data set [2] was 50 µM (≈ 14.6 µg/mL) each time.

Turning to `Clc1ccc(CSc2ccc(N=C(NC3CCCCC3)NC3CCCCC3)cc2)cc1`, the MFC in data set [1] and in data set [2] was > 100 µM throughout.

Regarding `N=C(N)NC(=N)Nc1ccc(SCc2ccc(Cl)cc2)cc1`, the MFC in data set [1] and in data set [2] was 50 µM (≈ 16.7 µg/mL) each time.

Regarding `Nc1ccc(SCc2ccc(Cl)cc2)cc1`, the MFC in data set [1] and in data set [2] was > 100 µM each time.

On to `N=C(N)Nc1ccccc1SCc1cc(Br)cc(Br)c1`, for which the MFC in data set [1] and in data set [2] was 50 µM (≈ 20.8 µg/mL) each time.

For `Brc1cc(Br)cc(CSc2ccccc2N=C(NC2CCCCC2)NC2CCCCC2)c1`, the MFC was found to be 50 µM (≈ 29 µg/mL) in data set [1] and 5 µM (≈ 2.9 µg/mL) in data set [2].

As for `Nc1ccccc1SCc1cc(Br)cc(Br)c1`, the MFC in data set [1] and in data set [2] was > 100 µM in each case.

Turning to `N=C(N)Nc1cccc(SCc2cc(Br)cc(Br)c2)c1`, the MFC in data set [1] and in data set [2] was 50 µM (≈ 20.8 µg/mL) throughout.

`Brc1cc(Br)cc(CSc2cccc(N=C(NC3CCCCC3)NC3CCCCC3)c2)c1`: the MFC in data set [1] and in data set [2] was 5 µM (≈ 2.9 µg/mL) each time. For the same compound, the survival at 60 µM in data set [3] is 55.5%. Also, the survival at 264 h, 50 µM in data set [4] turned out to be 33%.

With `Cl.N=C(N)NC(=N)Nc1cccc(SCc2cc(Br)cc(Br)c2)c1`, the BBC50 in data set [5] turned out to be 55 µM. The MFC in data set [1] is 10 µM; in data set [2] it was 5 µM. In addition, the survival at 60 µM in data set [3] amounted to 15.4%. In addition, in data set [4], the survival at 264 h, 50 µM came to 5%.

As for `N=C(N)Nc1ccc(SCc2cc(Br)cc(Br)c2)cc1`, the MFC in data set [1] and in data set [2] was 50 µM (≈ 20.8 µg/mL) each time.

In the case of `Brc1cc(Br)cc(CSc2ccc(N=C(NC3CCCCC3)NC3CCCCC3)cc2)c1`, the minimum fungicidal concentration (MFC) in data set [1] and in data set [2] was 5 µM (≈ 2.9 µg/mL) throughout. Also, the survival at 60 µM in data set [3] came out at 49%. The survival at 264 h, 50 µM in data set [4] was 51%.

For `N=C(N)NC(=N)Nc1ccc(SCc2cc(Br)cc(Br)c2)cc1`, the MFC in data set [1] and in data set [2] was > 100 µM in each case.

Turning to `Nc1ccc(SCc2cc(Br)cc(Br)c2)cc1`, the MFC in data set [1] and in data set [2] was > 100 µM throughout.

Turning to `OC(Cn1cncn1)(Cn1cncn1)c1ccc(F)cc1F` [FLUCONAZOLE], the BBC50 in data set [5] and in data set [6] was >240 µM in each case. For the same compound, the MFC in data set [1] and in data set [2] was > 100 µM throughout.

What is called MFC is the smallest concentration meeting the test's criterion for killing the fungus.
